Measured values from article PMC2932756 (Chemico-biological interactions, 2010).

Columns and labels:
tyrosinase [1] = experiment: Tyrosinase mediated GSH depletion assay; assay type: biochemical, Mushroom; details: for Tyrosinase GSH depletion (2 h): 100 μM phenolic agent, 200 μM GSH, tyrosinase/O2, 37 °C
SK-MEL-28 melanoma cells [2] = experiment: MTT cell viability assay, IC50; assay type: cell-based, human
[3] = no reference given; cited from earlier work
[4] = Partition coefficient, distribution coefficient and water solubility
[5] = molecular target: T1, horseradish peroxidase (HRP) (Armoracia rusticana, UniProt P00433); experiment: Rate of AA and NADH oxidation by HRP/H2O2; assay type: biochemical
T1 sequence (P00433 31-338 limits assumed): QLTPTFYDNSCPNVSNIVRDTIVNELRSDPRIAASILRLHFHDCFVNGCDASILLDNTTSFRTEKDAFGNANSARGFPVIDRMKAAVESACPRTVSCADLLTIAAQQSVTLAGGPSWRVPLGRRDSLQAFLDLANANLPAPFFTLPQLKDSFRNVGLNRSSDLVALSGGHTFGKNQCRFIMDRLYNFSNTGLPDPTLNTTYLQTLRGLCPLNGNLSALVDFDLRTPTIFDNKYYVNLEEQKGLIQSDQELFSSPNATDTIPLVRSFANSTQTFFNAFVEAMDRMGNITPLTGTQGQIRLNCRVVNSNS

[6] = system: CYP2E1 induced rat liver microsomes; experiment: GSH depletion by rat liver P450 microsomal preparation/NADPH/O2; details: CYP2E1 pyrazole induced microsomes, 2 h incubation
tyrosinase [7] = experiment: Rate of AA and NADH oxidation by tyrosinase/O2; assay type: biochemical, Mushroom
SK-MEL-5 melanoma cells = experiment: MTT cell viability assay, SK-MEL-5; assay type: cell-based, human; details: CAPE 15 μM, 48 h
How it was run: (§1)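 24-well plates, 40,000 cells/well (SK-MEL-5 4,000/well) in 400 μL medium with 10% FBS, 24 h adhesion. Media: MEM Alpha for SK-MEL-5, MeWo and C32; DMEM for B16-F0 and B16-F10; McCoy's 5A for Saos-2; Leibovitz's L-15 for SW-620; RPMI for PC-3. Test compound 15 μM for 48 h; MTT 4 h, DMSO solubilisation for 2 h in the dark, A570. Viability relative to each line's untreated control.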

[8] = system: amelanotic SK-MEL-24 cells; experiment: MTT cell viability assay, SK-MEL-24; assay type: cell-based, human; details: CAPE 15 μM, 48 h
SK-MEL-28 melanoma cells [9] = experiment: MTT assay using biochemical modulators in SK-MEL-28 melanoma cells; assay type: cell-based, human; details: 48 h
How it was run: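 SK-MEL-28 cells in MEM Alpha with 10% FBS, 40,000/well in 24-well plates, 24 h to adhere. DMSO-dissolved modulators (1-bromoheptane 75 μM, dicoumarol 10 μM, cyclosporin A 15 μM, trifluoperazine 15 μM) added 20 min before test compound. Viability by MTT 48 h after compound addition: 4 h with dye, DMSO solubilisation for 2 h in the dark, A570.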

[10] = system: amelanotic C32 melanoma cells; experiment: Reactive oxygen species; assay type: cell-based, human; details: CAPE 15-300 μM
How it was run: (§2)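 Cells seeded at 40,000/well in black 96-well plates, 24 h at 37 °C. Medium replaced with 2′,7′-dichlorofluorescein diacetate, then test compound added; fluorescence read from the moment of addition (ex 485, em 535 nm). In SK-MEL-28 only: dicoumarol 10 μM, 1-bromoheptane 75 μM, cyclosporin A 15 μM or trifluoperazine 15 μM included. Six replicates averaged.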

oral cancer cells = details: read-out: IC50, cytotoxicity; 48 h; cited from earlier work
[11] = system: amelanotic C32 melanoma cells; experiment: Intracellular GSH measurement, C32; assay type: cell-based, human; details: 2 h
How it was run: (§3)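 Cells from 90-95% confluent cultures seeded at 1 million cells/mL in MEM Alpha with 10% FBS in 24-well plates, 3 h at 37 °C, then given 1 mL medium with test compound (15-200 μM) for 1, 2 or 3 h. Detached with trypsin-EDTA, lysed with 3% sulphosalicylic acid, spun at 14,000 rpm and 4 °C for 10 min; supernatant diluted 10-fold. GSH by DTNB/NADPH (0.3 mM)/GSSG reductase recycling, A405 every 30 s over 4 min.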

SK-MEL-28 cells [12] = experiment: Mitochondrial membrane potential; assay type: cell-based, human
How it was run: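 SK-MEL-28 cells seeded at 160,000/well in 6-well plates in MEM and left overnight; cyclosporin A 15 μM or ethylenediamine 1 mM added 24 h before test compound (15-50 μM; controls 1% DMSO). After 48 h, TMRM added for 30 min at 37 °C in the dark. Cells detached with versene, pelleted, resuspended in PBS. Flow cytometry on 10,000 events; arithmetic mean fluorescence, triplicates.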

[13] = system: melanocytic SK-MEL-28 cells; experiment: Intracellular GSH measurement, SK-MEL-28; assay type: cell-based, human; details: 2 h
How it was run: as §3

B16-F0 melanoma cells = experiment: MTT cell viability assay, B16-F0; assay type: cell-based, murine; details: CAPE 15 μM, 48 h
How it was run: as §1

SK-MEL-28 cells [14] = experiment: MTT assay in tyrosinase shRNA transfected SK-MEL-28 cells; assay type: cell-based, human; details: CAPE 15 μM, 48 h
How it was run: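 SK-MEL-28 cells seeded at 160,000/well in 6-well plates; after 24 h transfected with tyrosinase shRNA clone (FuGENE6). 24 h later, untransfected, tyrosinase-shRNA and non-specific shRNA cells given test compound 15 μM for a further 48 h. Viability by MTT: 4 h with dye, DMSO solubilisation for 2 h at room temperature in the dark, A570. Three experiments averaged.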

[15] = system: melanocytic SK-MEL-28 melanoma cells; experiment: Reactive oxygen species; assay type: cell-based, human
How it was run: as §2

[16] = system: osteosarcoma (Saos-2) cells; experiment: MTT cell viability assay, Saos-2; assay type: cell-based, human; details: CAPE 15 μM, 48 h
How it was run: as §1

[17] = system: colorectal adenocarcinoma (SW-620) cells; experiment: MTT cell viability assay, SW-620; assay type: cell-based, human; details: CAPE 15 μM, 48 h
How it was run: as §1

SK-MEL-28 melanoma cells [18] = experiment: Apoptosis assay; assay type: cell-based, human; details: CAPE 15 μM, 48 h
How it was run: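 SK-MEL-28 cells seeded at 160,000/well in 6-well plates in MEM and left overnight to attach; some wells transfected with tyrosinase shRNA3 or non-specific shRNA for 24 h. Treated with test compound 15 μM (controls 1% DMSO) for 48 h. Cells detached with versene, washed in PBS, pelleted, stained with annexin V-FITC plus PI in binding buffer for 15 min. Flow cytometry on 10,000 events; annexin+ cells (PI− or PI+) counted apoptotic; triplicates.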

[19] = system: SV40 transformed keratinocytes; details: read-out: IC50, inhibition of proliferation; 48 h; cited from earlier work
MeWo melanoma cells = experiment: MTT cell viability assay, MeWo; assay type: cell-based, human; details: CAPE 15 μM, 48 h
How it was run: as §1

[20] = system: human leukemia HL-60 cells; details: read-out: IC50, growth arrest; 48 h; cited from earlier work
prostate (PC-3) cells = experiment: MTT cell viability assay, PC-3; assay type: cell-based, human; details: CAPE 15 μM, 48 h
How it was run: as §1

amelanotic C32 cells = experiment: MTT cell viability assay, C32; assay type: cell-based, human; details: CAPE 15 μM, 48 h
How it was run: as §1

[21] = UV-VIS spectroscopy, stability of CAPE alone in solution; assay type: physicochemical; details: CAPE 100 μM alone, phosphate buffer pH 7.4
How it was run: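 Test compound 100 μM alone in 0.1 M phosphate buffer, pH 7.4, containing 1 mM DETAPAC; UV-visible spectrum recorded as the no-enzyme control for spectra of enzymatic oxidation, which were taken every two minutes.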

B16-F10 melanoma cells = experiment: MTT cell viability assay, B16-F10; assay type: cell-based, murine; details: CAPE 15 μM, 48 h
How it was run: as §1

## O=C(O)C=Cc1ccc(O)cc1 [4-HCA, 4-hydroxycinnamic acid]
Tyrosinase [1]
  Tyrosinase GSH depletion (2 h): 16±3%
SK-MEL-28 melanoma cells [2]; MTT assay, 48 h incubation
  LD50 (day 2) SK-MEL-28: 4.4 mM

## O=C(O)CCc1ccc(O)cc1 [4-HPP, 4-hydroxypropionic acid]
Tyrosinase [1]
  Tyrosinase GSH depletion (2 h): 42±2%
SK-MEL-28 melanoma cells [2]; MTT assay, 48 h incubation
  LD50 (day 2) SK-MEL-28: 1.5 mM

## O=C(O)/C=C/c1ccc(O)c(O)c1 [CA, caffeic acid]
Tyrosinase [1]
  Tyrosinase GSH depletion (2 h): 200±6%
[3]
  pKa value of the carboxylic moiety: 4.62
SK-MEL-28 melanoma cells [2]; MTT assay, 48 h incubation
  LD50 (day 2) SK-MEL-28: 2.3 mM
[4]; from LogW
  water solubility relative to CAPE: 45 fold
[4]; pH 7.4
  ionized at physiological pH: more than 99%

## O=C(/C=C/c1ccc(O)c(O)c1)OCCc1ccccc1 [CAPE, Caffeic Acid Phenylethyl Ester]
[5]; HRP 2 μM, H2O2 100 μM
  Rate of NADH oxidation by HRP/H2O2: 867 μM (AA and NADH depletion)/CAPE (μM)/HRP (μM)/min
[5]; with GSH
  Rate of AA oxidation by HRP/H2O2 in the presence of GSH: 10 μM GSH depletion/CAPE (μM)/HRP (μM)/min
  Rate of NADH oxidation by HRP/H2O2 in the presence of GSH: 5 μM GSH depletion/CAPE (μM)/HRP (μM)/min
[6]
  GSH depleted per mole of CAPE, rat liver microsomes: 0.5 mole GSH per one mole of CAPE
Tyrosinase [7]; CAPE 100 μM, tyrosinase 5 U/mL, NADH 200 μM, pH 7.4
  Rate of NADH oxidation by tyrosinase/O2: 10 nM (AA and NADH depletion)/CAPE (μM)/tyrosinase (U/mL)/min
Tyrosinase [7]; with GSH 200 μM
  Rate of NADH oxidation by tyrosinase/O2 in the presence of GSH: 0.08 nM GSH depletion/CAPE (μM)/tyrosinase (U/mL)/min
SK-MEL-5 melanoma cells
  cell viability: 57±3%
[8]
  cell viability: 81±7%
SK-MEL-28 melanoma cells [9]; CAPE 7.5 μM + BH 75 μM
  increase of CAPE toxicity by 1-bromoheptane (BH): 26%
SK-MEL-28 melanoma cells [9]; CAPE 7.5 μM + dicoumarol 10 μM
  enhancement of CAPE toxicity by dicoumarol: 39%
SK-MEL-28 melanoma cells [9]; CAPE 30 μM
  viability, CAPE incubated alone: 23±2%
[10]
  ROS formation: no significant ROS was formed
Oral cancer cells
  IC50: 75 µM
[11]; CAPE 15 μM
  intracellular GSH depleted: 3±2%
[11]; CAPE 50 μM
  intracellular GSH depleted: 10±2%
[11]; CAPE 100 μM
  intracellular GSH depleted: 13±3%
[11]; CAPE 200 μM
  intracellular GSH depleted: 24±2%
Tyrosinase [1]
  Tyrosinase GSH depletion (2 h): 82±6%
Tyrosinase [1]; 2 h incubation
  GSH depleted per mole of CAPE, tyrosinase/O2: 0.8 mole GSH per mole of CAPE
SK-MEL-28 cells [12]; CAPE 15 μM
  decrease in mitochondrial membrane potential: 17±1%
SK-MEL-28 cells [12]; CAPE 15 μM + CS 15 μM
  decrease in mitochondrial membrane potential in the presence of CS: 8±1%
SK-MEL-28 cells [12]; CAPE 15 μM + ethylenediamine 1 mM
  decrease in mitochondrial membrane potential in the presence of ethylenediamine: 4±1%
SK-MEL-28 cells [12]; CAPE 30 μM
  decrease in mitochondrial membrane potential: 20±2%
SK-MEL-28 cells [12]; CAPE 30 μM + CS 15 μM
  decrease in mitochondrial membrane potential in the presence of CS: 12±1%
SK-MEL-28 cells [12]; CAPE 30 μM + ethylenediamine 1 mM
  decrease in mitochondrial membrane potential in the presence of ethylenediamine: 10±1%
[13]; CAPE 15 μM
  intracellular GSH depleted: 11±4%
[13]; CAPE 50 μM
  intracellular GSH depleted: 19±2%
[13]; CAPE 100 μM
  intracellular GSH depleted: 26±1%
[13]; CAPE 200 μM
  intracellular GSH depleted: 54±1%
B16-F0 melanoma cells
  cell viability: 58±6%
SK-MEL-28 cells [14]
  cell viability, tyrosinase shRNA transfected cells: 87±5%
  cell viability, untransfected cells: 43±6%
[15]; BH 75 μM
  ROS formation, CAPE + BH: 11±2 fold
[15]; CAPE 15 μM + TF 15 μM, 40 min
  ROS formation, CAPE + TF: 5±1 fold
[15]; CAPE 15 μM, 40 min
  ROS formation, CAPE alone: 8±1 fold
[15]; CAPE 15-300 μM, various time points
  ROS formation: concentration- and time-dependent escalation in ROS formation
[15]; CS 15 μM
  ROS formation, CAPE + CS: 4±1 fold
[15]; DC 10 μM
  ROS formation, CAPE + DC: 12±2 fold
[16]
  cell viability: 90±6%
[17]
  cell viability: 89±3%
SK-MEL-28 melanoma cells [18]
  apoptotic cell death: 12.5±0.7%
  increase in apoptotic cell death in comparison to untreated control cells: 2.5 fold
[19]
  IC50: 7 µM
MeWo melanoma cells
  cell viability: 51±6%
[20]
  IC50: 2.5 µM
Prostate (PC-3) cells
  cell viability: 88±3%
SK-MEL-28 melanoma cells [2]; MTT assay, 48 h incubation
  LD50 (day 2) SK-MEL-28 / IC50 (48 h): 15 µM
SK-MEL-28 melanoma cells [2]; SK-MEL-28
  toxicity relative to caffeic acid, based on IC50 (48 h): 153 fold
Amelanotic C32 cells
  cell viability: 86±4%
[21]
  stability of spectrum in solution (auto-oxidation): stable
B16-F10 melanoma cells
  cell viability: 60±4%
[4]; pH 7.4
  ionized at physiological pH: not significantly ionized
  lipid solubility relative to caffeic acid (antilog LogD): 40,000 fold
